# Data published in ChEMBL document CHEMBL1129567, “Structure-based design of novel, urea-containing FKBP12 inhibitors” (J Med Chem, 1996).
# Target: Peptidyl-prolyl cis-trans isomerase FKBP1A (Homo sapiens, UniProt P62942)
# Assay: Apparent inhibition constant of Wild-type human recombinant FK506 binding protein 12
# Settings: read-out: Ki app
# Procedure, shortened: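 Wild-type human recombinant FKBP12 (E. coli-expressed, purified), 90 nM, chymotrypsin-coupled continuous spectrophotometric cis-trans isomerase assay with 100 µM cis succinyl-Ala-Leu-Pro-Phe-p-nitroanilide (stock in trifluoroethanol/240 mM LiCl) at 10 or 15 °C. Buffer: 50 mM HEPES pH 8.0, 100 mM NaCl, 100 µM 2-mercaptoethanol, 1% DMSO, 6 mg/mL chymotrypsin. Read for 5 min. Fit to competitive tight-binding equation corrected for uncatalyzed isomerization.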
# Sequence of Peptidyl-prolyl cis-trans isomerase FKBP1A (P62942 whole entry): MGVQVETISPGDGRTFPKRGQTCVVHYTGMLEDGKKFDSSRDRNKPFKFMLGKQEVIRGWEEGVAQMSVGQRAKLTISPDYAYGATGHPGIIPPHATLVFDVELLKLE
row,Ki [nM],SMILES
1,120,CC1(CNC(=O)N2CCCC[C@H]2C(=O)OCCCCc2ccccc2)CCCCC1
2,150,CC(C)(C)CNC(=O)N1CCCC[C@H]1C(=O)OCCCCc1ccccc1
3,390,COc1cc(CCCOC(=O)[C@@H]2CCCCN2C(=O)NCC(C)(C)C)cc(OC)c1OC
4,370,COc1cccc(CCCOC(=O)[C@@H]2CCCCN2C(=O)NCC(C)(C)C)c1
5,200,CC1(CNC(=O)N2CCCC[C@H]2C(=O)OCc2cccc(Oc3ccccc3)c2)CCCCC1
6,8400,CC(C)(CO)CNC(=O)N1CCCC[C@H]1C(=O)OCc1ccccc1
7,570,CC1(CNC(=O)N2CCCC[C@H]2C(=O)OCc2ccccc2)CCCC1
8,14000,O=C(OCc1ccccc1)[C@@H]1CCC[C@H]2CCN(Cc3ccccc3)C(=O)N21
9,550,CC1(CNC(=O)N2CCCC[C@H]2C(=O)OCc2ccccc2)CCCCC1
10,790,CC(C)(C)CNC(=O)N1CCCC[C@H]1C(=O)OCc1ccccc1
11,350,CC(C)(C)CNC(=O)N1CCCC[C@H]1C(=O)O[C@H](CCc1ccccc1)c1ccccc1
12,220,CC(C)(C)CNC(=O)N1CCCC[C@H]1C(=O)OCc1cccc(Oc2ccccc2)c1
13,6500,O=C(OCc1ccccc1)[C@@H]1CCCCN1C(=O)NCc1ccccc1
14,83000,CCCN1CC[C@@H]2CCC[C@@H](C(=O)OC)N2C1=O
15,24000,CCCN1CC[C@@H]2CCC[C@@H](C(=O)OCc3ccccc3)N2C1=O
16,7200,C=C(C)CNC(=O)N1CCCC[C@H]1C(=O)OCc1ccccc1
17,67000,COC(=O)[C@@H]1CCC[C@H]2CCN(Cc3ccccc3)C(=O)N21
